Results collected from several papers.
Compare with care: the assays were run in different laboratories.
Target: Acetylcholinesterase (ACHE, Homo sapiens, UniProt P22303)

C[C@H](C(=O)N[C@H]1COc2ccccc2[C@@H]1S(C)(=O)=O)c1ccc(F)cc1
inhibition (enzyme activity; inhibitor; 10 µM): 1%

COc1ccc2c(c1)[nH]c1c(C)nccc12
inhibition (enzyme activity; inhibitor; Ellman; 1 µM): 33.8%

Cc1ncc(C)n2nc(/C=C/c3nc(N4CCCC4)cc(N4CCOCC4)n3)nc12
inhibition (enzyme activity; inhibitor; 10 µM): 4%

Nc1ncc(-c2nc(N3CCOCC3)nc(N3CCOCC3)n2)c(C(F)F)n1
remaining activity (enzyme activity; inhibitor; 10 µM): 98%

CCN1C(=O)C=CC1=O
inhibition (enzyme activity; inhibitor; 30 µM): ~20%

O=C(Nc1cccnn1)N1CCN([C@@H]2CCOc3cc(C(F)(F)F)ccc32)CC1
inhibition (enzyme activity; inhibitor; 20 µM): -3%

O=C(O)c1ccccc1O
inhibition (enzyme activity; inhibitor; Ellman; 20 µM): 1.3%

c1ccc(C(NCCNC(c2ccccc2)c2ccccc2)c2ccccc2)cc1
inhibition (enzyme activity; inhibitor; 10 µM): 13%

CN(CCN1CCC(OC(=O)Nc2ccccc2-c2ccccc2)CC1)C(=O)c1ccc(CN2CCC(C(N)=O)CC2)cc1
inhibition (enzyme activity; inhibitor; 1 µM): 9%

O=C1CN(C(=O)CCn2ccnc2)CC(O)CN1CCc1ccccc1 (stereo not drawn)
inhibition (enzyme activity; inhibitor; Ellman; 10 µM): 21.6%

C=CCn1c2cc(OC(=O)CCN3CCN(Cc4ccccc4)CC3)ccc2c2ccnc(C)c21
inhibition (enzyme activity; inhibitor; Ellman; 1 µM): 36.4%

CCOP(=O)(OCC)Oc1ccc([N+](=O)[O-])cc1
kinact/KI (enzyme activity; inhibitor): 1510 M⁻¹ s⁻¹

COCc1c(-c2cc3cc(C)cc(OC)c3s2)c2c(N)ncnn2c1CN1CCNC(=O)C1
inhibition (enzyme activity; inhibitor; 10 µM): -1%

Clc1ccc2c(C3CCN(CCc4c[nH]c5ccccc45)CC3)c[nH]c2c1
inhibition (enzyme activity; inhibitor; 10 µM): 4%

COc1ccc(S(=O)(=O)N2CCCCC2)cc1C
inhibition (ligand displacement; radioligand; 10 µM): < 30%
